These results are taken from ChEMBL document CHEMBL5625173, “Antimycobacterial pyridine carboxamides: From design to in vivo activity” (Eur J Med Chem, 2023).

Data set [1] has as its system Mycobacterium tuberculosis. Briefly: Antimycobacterial activity against Mycobacterium tuberculosis H37Rv assessed as decreased synthesis of methoxy-mycolic acid at 1.5 to 6 ug/ml incubated for 24 hrs in presence of 14C acetate by TLC analysis. It is filed as functional, organism-based. As to conditions: dose 1.5-6 µg/ml. A digest of the protocol:
(§1)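 Mtb H37Rv cultures exposed to 0, 1.5, 3 or 6 μg/ml compound or its sodium salt for 24 h. 14C acetate then added and cells grown a further 24 h. Lipids and mycolic acids extracted; fatty acids derivatized to methyl esters. Separated by TLC on standard or AgNO3-impregnated plates in Solvent IV and visualized by autoradiography.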

Data set [2] relates to Mycobacterium tuberculosis. In words: Antimycobacterial activity against Mycobacterium tuberculosis H37Rv assessed as decreased synthesis of tri-acylglyerols at 1.5 to 6 ug/ml incubated for 24 hrs in presence of 14C acetate by TLC analysis. Format: functional, organism-based. As to conditions: dose 1.5-6 µg/ml. An outline of the steps:
as §1

Data set [3] concerns Mycobacterium tuberculosis. Briefly: Antimycobacterial activity against Mycobacterium tuberculosis H37Rv at 1 times MIC measured after 15 days in presence of methionine by alamar blue staining based microplate analysis. It is filed as functional, organism-based. The following applies: time 15.0 day. A general note: Alamar Blue is a resazurin reagent that responds to reducing activity.

Data set [4] has as its system Mycobacterium tuberculosis. In words: Antimycobacterial activity against Mycobacterium tuberculosis H37Rv assessed as change in trehalose monomycolates production at 1.5 to 6 ug/ml incubated for 24 hrs in presence of 14C acetate by TLC analysis. The following applies: dose 1.5-6 µg/ml. Format: functional, organism-based. A digest of the protocol: as §1
The subject of data set [5] is Mycobacterium tuberculosis. In words: Antimycobacterial activity against Mycobacterium tuberculosis H37Rv infected in mouse assessed as reduction in colony formation in lungs at 50 mg/kg administered for 28 days. The following applies: time 28.0 day. It is filed as functional, organism-based. A digest of the protocol: (§2)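 Mice infected intranasally with Mtb H37Rv; infection allowed to develop four weeks. Then dosed for 28 days with sodium salt forms as water solution by gastric tube. Lung and spleen CFU determined and compared with untreated control group.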

Data set [6] deals with Mycobacterium tuberculosis. In words: Antimycobacterial activity against Mycobacterium tuberculosis H37Rv assessed as change in trehalose dimycolates production at 1.5 to 6 ug/ml incubated for 24 hrs in presence of 14C acetate by TLC analysis. It is filed as functional, organism-based. The following applies: dose 1.5-6 µg/ml. An outline of the steps:
as §1

In data set [7] the test system is Mycobacterium tuberculosis. In words: Antimycobacterial activity against Mycobacterium tuberculosis H37Rv assessed as decreased synthesis of cyclopropyl-mycolic acid at 1.5 to 6 ug/ml incubated for 24 hrs in presence of 14C acetate by TLC analysis. It is filed as functional, organism-based. The following applies: dose 1.5-6 µg/ml. An outline of the steps: as §1

Data set [8] concerns Mycobacterium tuberculosis. Briefly: Antimycobacterial activity against Mycobacterium tuberculosis H37Rv assessed as change in phospholipid production at 1.5 to 6 ug/ml incubated for 24 hrs in presence of 14C acetate by TLC analysis. It is filed as functional, organism-based. As to conditions: dose 1.5-6 µg/ml. A digest of the protocol: as §1
Data set [9] deals with Mycobacterium tuberculosis. Briefly: Antimycobacterial activity against Mycobacterium tuberculosis H37Rv infected in mouse assessed as reduction in colony formation in spleen at 50 mg/kg administered for 28 days. Format: functional, organism-based. The following applies: time 28.0 day. An outline of the steps:
as §2

A further data set relates to Mycobacterium kansasii. Briefly: Antimycobacterial activity against Mycobacterium kansasii by alamar blue staining based microplate analysis. It is filed as functional. A digest of the protocol:
(§3)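 Microplate Alamar Blue assay, one of six mycobacterial strains tested (Mtb H37Rv, Mtb H37Ra, M. kansasii, M. avium, M. smegmatis, M. aurum); value reported as MIC.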

A short description of data set [10]: Metabolic stability in human liver microsomes assessed as half life at 3 uM incubated for 45 mins by HPLC-MS analysis. It is filed as ADME, Microsome. A digest of the protocol:
(§4)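 Ammonium salt or lactone, 3 μM, incubated with human liver microsomes at physiological pH; reactions stopped at 0, 5, 15, 30 and 45 min and analysed by HPLC-MS; k, t1/2 and intrinsic clearance calculated from the HPLC-MS records.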

The nature of data set [11]: Cytotoxicity against human HepG2 cells assessed as inhibition of cell viability. It is filed as toxicity, cell-based.
The next data set has as its system Mycolicibacterium aurum. Briefly: Antimycobacterial activity against Mycobacterium aurum by alamar blue staining based microplate analysis. Format: functional. A digest of the protocol:
as §3

A short description of data set [12]: Drug metabolism in human liver microsomes assessed as M2 metabolite formation at 90 uM incubated for 3 hrs. It is filed as ADME, Microsome. A digest of the protocol:
(§5)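 Phase I metabolite identification: ammonium salt of the compound (for solubility) or its lactone, 90 μM, incubated with human liver microsomes for 3 h; metabolites detected by HPLC-MS, positive ion mode, by m/z.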

Data set [13] is described as follows: Drug metabolism in human liver microsomes assessed as M3 metabolite formation at 90 uM incubated for 3 hrs. It is filed as ADME, Microsome. An outline of the steps: as §5
For orientation: Liver microsomes are vesicles of endoplasmic reticulum, rich in cytochrome P450 enzymes.

The subject of a further data set is Mycobacterium avium. In words: Antimycobacterial activity against Mycobacterium avium by alamar blue staining based microplate analysis. Format: functional. A digest of the protocol: (§6)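 Microplate Alamar Blue assay. MIC values read at pH 6.6 (neutral). One acidic-pH test at pH 5.6 is footnoted separately.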
Data set [14] concerns Mycobacterium tuberculosis. In words: Antimycobacterial activity against Mycobacterium tuberculosis H37Ra by alamar blue staining based microplate analysis. It is filed as functional. A digest of the protocol:
as §6

The nature of data set [15]: Selectivity index, ratio of IC50 for cytotoxicity against human HepG2 cells to MIC for antimycobacterial activity against Mycobacterium tuberculosis H37Rv. Format: toxicity, cell-based. As to conditions: read-out: Selectivity Index.
In data set [16] the test system is Mycobacterium tuberculosis. In words: Antimycobacterial activity against Mycobacterium tuberculosis MAT1 by alamar blue staining based microplate analysis. It is filed as functional.
The nature of data set [17]: Drug metabolism in human liver microsomes assessed as M1 metabolite formation at 90 uM incubated for 3 hrs. Format: ADME, Microsome. An outline of the steps: as §5
Data set [18] deals with Mycolicibacterium smegmatis. Briefly: Antimycobacterial activity against Mycobacterium smegmatis by alamar blue staining based microplate analysis. It is filed as functional. A digest of the protocol:
as §3

The test system of data set [19] is Mycobacterium tuberculosis. In words: Antimycobacterial activity against Mycobacterium tuberculosis H37Rv by alamar blue staining based microplate analysis. It is filed as functional. An outline of the steps:
as §6

Data set [20] has as its system Mycobacterium tuberculosis. Briefly: Antimycobacterial activity against Mycobacterium tuberculosis IZAK by alamar blue staining based microplate analysis. Format: functional.
Data set [21] in a line: Metabolic stability in human liver microsomes assessed as intrinsic clearance at 3 uM incubated for 45 mins by HPLC analysis. As to conditions: read-out: CLH. Format: ADME, Microsome. An outline of the steps: as §4
Data set [22] relates to Mycobacterium tuberculosis. In words: Antimycobacterial activity against Mycobacterium tuberculosis H37Rv at 40 times MIC measured after 15 days in presence of methionine by alamar blue staining based microplate analysis. It is filed as functional, organism-based. The following applies: time 15.0 day.

The structures appear in SMILES notation. Converted amounts (≈) assume the structure as drawn. The source made the active and inactive calls.

For `O=C(Nc1ccc(C(=O)O)c(O)c1)c1ccc2ccccc2n1`, the outcome in data set [1], in [2], in data set [7] and in data set [9] was Active. Also, the result in data set [3], in data set [4], in [5], in data set [6] and in data set [8] was inactive.
Regarding `O=C(Nc1ccc2c(c1)OCOC2=O)c1ccc2ccccc2n1`, the MIC against Mycobacterium kansasii was more than 100 µg/mL; with Mycolicibacterium aurum it was not below 250 µg/mL; against Mycobacterium avium, more than 100 µg/mL; in data set [14], 1.98 µg/mL (≈ 6.18 µM); in data set [16], 50 µg/mL (≈ 156 µM); in data set [18], not below 250 µg/mL. In addition, the values for the MIC in [19] and in data set [20] were 1.56 µg/mL (≈ 4.87 µM) and 50 µg/mL (≈ 156 µM), respectively. Moreover, the half-life at 3 µM in data set [10] turned out to be 11 min. The IC50 in [11] is more than 25 µM. Further, the Drug metabolism entry in [12], in data set [13] and in data set [17] was “Metabolite_Detected” throughout. In addition, in [15], the selectivity ratio is more than 5.1. Also, the microsomal CLint at 3 µM in [21] is 122 µL/min/mg.
For the compound `Nc1ccc(C(=O)O)c(O)c1` [AMINOSALICYLIC ACID], the IC50 in data set [11] was more than 1270 µM. Also, the outcome in data set [22] was inactive. The MIC is 250 µg/mL (≈ 1630 µM) with Mycolicibacterium aurum; 3.13 µg/mL (≈ 20.4 µM) against Mycobacterium avium; 0.25 µg/mL (≈ 1.63 µM) in [14]; 500 µg/mL (≈ 3270 µM) in data set [18]; 3.13 µg/mL (≈ 20.4 µM) in data set [19]. Moreover, the selectivity ratio in [15] is 62.1.

As a reminder, the MIC is the smallest concentration in the dilution series that meets the test's criterion for growth inhibition. Higher therefore signals a less susceptible organism. One may read the half-life as how long it takes for the measured level to halve. One may read the IC50 as the concentration that gives 50% inhibition.
